TRPC6 activator: activates the mouse TRPC6 cation channel | 310,000 tested, 0.13% active | Q61143 | HEK293-TRPC6 membrane potential dye fluorescence; stronger effect = higher value | B-score at 10 µM;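 active means B-score of the integrated fluorescence ratio above library mean plus 3 SD, and starting fluorescence ratio within library mean plus 5 SD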;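 further: higher score means more depolarization so channel activation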
TRPC4 potent: allosterically enhances the mouse TRPC4 cation channel | B-score at 10 µM | HEK293 TRPC4beta/mu-opioid, DAMGO EC20, Fluo-4 Ca2+ flux; stronger effect = higher value | 310,000 tested, 0.42% active | Q9QUQ5 | AID 2227;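 active means B-score of calcium response area above 5 SD of library B-scores, with initial fluorescence ratio within 5 SD of library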;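 further: B-score of integrated fluorescence ratio over time as area under calcium response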
Target sequence (Q9QUQ5 whole entry, looked up): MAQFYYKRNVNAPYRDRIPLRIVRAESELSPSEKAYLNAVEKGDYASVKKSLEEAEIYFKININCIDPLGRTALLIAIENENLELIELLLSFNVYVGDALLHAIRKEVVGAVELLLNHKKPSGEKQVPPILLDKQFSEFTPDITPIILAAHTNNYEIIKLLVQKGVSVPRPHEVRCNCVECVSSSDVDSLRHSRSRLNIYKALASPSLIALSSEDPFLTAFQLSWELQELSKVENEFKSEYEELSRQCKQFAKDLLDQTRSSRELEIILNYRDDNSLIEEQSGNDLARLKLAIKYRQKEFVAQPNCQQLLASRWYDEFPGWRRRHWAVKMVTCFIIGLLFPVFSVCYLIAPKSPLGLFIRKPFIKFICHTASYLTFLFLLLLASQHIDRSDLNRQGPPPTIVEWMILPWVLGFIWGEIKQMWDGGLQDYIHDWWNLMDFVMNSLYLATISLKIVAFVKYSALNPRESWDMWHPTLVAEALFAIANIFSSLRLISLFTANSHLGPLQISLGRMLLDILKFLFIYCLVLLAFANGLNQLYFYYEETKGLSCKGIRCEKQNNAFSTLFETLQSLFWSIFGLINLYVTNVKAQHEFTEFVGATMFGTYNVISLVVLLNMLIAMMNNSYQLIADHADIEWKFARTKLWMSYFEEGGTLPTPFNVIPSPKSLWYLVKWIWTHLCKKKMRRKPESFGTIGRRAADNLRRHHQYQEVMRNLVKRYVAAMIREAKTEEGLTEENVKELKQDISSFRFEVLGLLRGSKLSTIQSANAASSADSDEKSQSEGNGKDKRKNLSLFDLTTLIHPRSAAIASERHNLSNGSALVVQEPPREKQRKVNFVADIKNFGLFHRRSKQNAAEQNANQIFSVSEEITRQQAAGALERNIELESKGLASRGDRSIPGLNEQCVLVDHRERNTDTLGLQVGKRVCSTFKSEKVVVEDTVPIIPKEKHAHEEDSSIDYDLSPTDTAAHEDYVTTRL
TRPC6 inhibitor: inhibitors of mouse TRPC6 channel. Q61143. HEK293-TRPC6, membrane potential dye, ACh-evoked depolarization; stronger effect = lower value. B-score at 10 µM. 310,000 tested, 1.1% active. AID 2553;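 active means B-score under library mean minus 3 SD, initial fluorescence not abnormally high, positive integrated signal ratio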;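 further: B-score derived from integrated fluorescence ratio over the kinetic read; more negative B-score means stronger inhibition of depolarization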
TRPC4 inh: inhibitors of mouse TRPC4 channel. Q9QUQ5. HEK293 TRPC4beta/mu-opioid, DAMGO-evoked Fluo4 calcium flux; stronger effect = lower value. B-score at 10 µM. 300,000 tested, 0.39% active. AID 2247;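 active means B-score over 3 SD under the library average, no early fluorescence shift, positive overall ratio signal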
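Assay system – HEK293 line stably carrying TRPC4beta and mu-opioid receptor · Doses – single dose · Detection – Fluo4 calcium-dye fluorescence, kinetic read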
TRPC4 agonist: activators of mouse TRPC4 channel. Q9QUQ5. 310,000 tested, 0.49% active. HEK293 TRPC4beta/mu-opioid, Fluo4 calcium fluorescence; stronger effect = higher value. B-score at 10 µM;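 active means B-score above 5 SD of library B-scores, and initial fluorescence ratio not above library mean plus 5 SD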;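 further: positive B-score marks a calcium rise read as TRPC4 activation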
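Assay system – TRPC4beta and mu-opioid receptor HEK293 stable cells · Measured by – Fluo4 fluorescence, kinetic · Schedule – dye loading 45 min room temperature, 110 s kinetic read · Read-out – B-scored integrated calcium fluorescence ratio · Controls – buffer and maximal DAMGO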
TRPC4 spec 2: mouse TRPC4 off-target activity of TRPC6 inhibitors, second screen; shares compounds with TRPC6 inhibitor; HEK293 TRPC4/MOR, membrane potential dye fluorescence; channel activated by saturating DAMGO dose; inhibition, % at 10 µM; 920 tested, 42% active; AID 2776;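 active means compounds whose fluorescence signal differed from control wells by over 3 SD, either direction, in both duplicate plates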
TRPC4 spec: tests whether TRPC6 inhibitors also affect mouse TRPC4; shares compounds with TRPC6 inhibitor; HEK293 TRPC4/mu-opioid, membrane potential fluorescence; activity change, negative = inhibition, % at 10 µM; 920 tested, 61% active; AID 2777;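 active means rise or fall in signal beyond 3 SD of buffer-only wells in both replicate plates, either sign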;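 further: integrated kinetic ratio of fluorescence range over baseline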
HEK293 MPD ctr 2-1: second check of TRPC6 inhibitor effects in parental HEK293 cells | signal change vs control, % at 10 µM | parental HEK293 membrane potential dye fluorescence; maximal acetylcholine challenge after compound addition | 920 tested, 31% active | AID 2779 | shares compounds with TRPC6 inhibitor;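 active means membrane potential signal moving either way by over 3 SD of the maximum-effect control, in both duplicate plates, meaning non-specific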
HEK293 MPD ctr-1: parental HEK293 nonspecific activity of TRPC6 inhibitors. shares compounds with TRPC6 inhibitor. parental HEK293 membrane potential dye fluorescence. membrane potential signal change, % at 10 µM. 920 tested, 60% active. AID 2780;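 active means membrane potential signal shifting up or down by more than 3 SD of buffer-only wells, on both duplicate plates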
HEK293 MPD ctr-2: checks TRPC6 modulator effects in parental HEK293 cells. shares compounds with TRPC6 inhibitor. membrane potential dye fluorescence. membrane potential signal change, % at 10 µM. 2,400 tested, 51% active. AID 488924;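 active means membrane potential signal moves up or down beyond 5 SD from buffer-only wells, on both duplicate plates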
HEK293 MPD ctr 2-2: second counter-screen for TRPC6 modulators: effect in parental HEK293 cells; shares compounds with TRPC6 inhibitor; membrane potential dye fluorescence; after compound, maximal acetylcholine stimulation; inhibition, % at 10 µM; 2,400 tested, 14% active; AID 488926;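 active means membrane potential signal drops by more than 5 SD from the mean control signal, in both duplicate plates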;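 further: plate controls were acetylcholine ECmax control wells for no effect and buffer only wells for full effect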
TRPC4 ctr mod: selectivity of TRPC6 modulators against mouse TRPC4. percent change from control (negative = decrease, positive = increase), % at 10 µM. HEK293 TRPC4/mu-opioid, membrane potential fluorescence. 2,400 tested, 69% active. AID 488927. shares compounds with TRPC6 inhibitor;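 active means membrane potential signal moved up or down beyond 5 SD of buffer control wells, in both duplicate plates, actives on both sides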;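 further: plate controls were assay buffer wells for no effect and DAMGO maximal-effect wells for full effect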
TRPC4/MOR inh 2: mouse TRPC4 off-target activity of TRPC6 modulators, second screen; inhibition, % at 10 µM; AID 488928; 2,400 tested, 55% active; shares compounds with TRPC6 inhibitor; HEK293 TRPC4/mu-opioid, membrane potential dye fluorescence; stimulated with maximal-effect DAMGO;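 active means drop in membrane potential signal beyond 5 SD of the control wells in both duplicate plates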;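 further: TRPC4 counter screen for TRPC6 hits run under conditions tuned for TRPC6 not TRPC4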
TRPC6 inh conf: confirmation of mouse TRPC6 inhibitors | shares compounds with TRPC6 inhibitor | HEK293-TRPC6, membrane potential dye, ACh-evoked depolarization | inhibition, % at 10 µM | 3,300 tested, 43% active | AID 488960;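 active means fluorescence ratio falls more than 5 SD below the full-stimulation control mean, in both duplicate runs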;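 further: integrated fluorescence ratio of peak minus minimum over baseline after agonist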
TRPC6 act confirm: confirmation of mouse TRPC6 activators; shares compounds with TRPC6 inhibitor; HEK293-TRPC6 membrane potential dye fluorescence, FDSS; activation, % at 10 µM; 2,800 tested, 11% active; AID 488961;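 active means ratio signal rise beyond 5 SD above unstimulated control wells' mean, seen in both duplicate runs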;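 further: plate controls were buffer EC0 wells for no effect and acetylcholine ECmax response for full effect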
* hit, by the source's call. The list is not random: actives were taken first. Their share in the collection is about 2.3%.

Screening C=CCN1C=CC=C/C1=C1\SC(=S)N(C)C1=O returned TRPC6 activator inactive, TRPC4 potent inactive, TRPC6 inhibitor -5.1*, TRPC4 inh inactive, TRPC4 agonist inactive, HEK293 MPD ctr-2 inactive, HEK293 MPD ctr 2-2 inactive, TRPC4 ctr mod inactive, TRPC4/MOR inh 2 inactive, TRPC6 inh conf inactive and TRPC6 act confirm inactive.
`CC(C)(C)c1ccc(-c2nc(C#N)c(N3CCC(C(N)=O)CC3)o2)cc1` gave TRPC6 activator inactive, TRPC4 potent inactive, TRPC6 inhibitor inactive, TRPC4 inh inactive and TRPC4 agonist inactive.
For CCOCCCn1c(=N)c(C(N)=S)cc2c(=O)n3cccc(C)c3nc21 the results were TRPC6 activator inactive, TRPC4 potent inactive, TRPC6 inhibitor -8.9*, TRPC4 inh inactive, TRPC4 agonist inactive, TRPC4 spec 2 inactive, TRPC4 spec inactive, HEK293 MPD ctr 2-1 26%*, HEK293 MPD ctr-1 -196%*, TRPC6 inh conf inactive and TRPC6 act confirm inactive.
For COc1ccc(N2CCN(C(=O)c3ccc(F)cc3)CC2)c([N+](=O)[O-])c1 the results were TRPC6 activator inactive, TRPC4 potent inactive, TRPC6 inhibitor inactive, TRPC4 inh inactive and TRPC4 agonist inactive.
`CC(=O)c1cccc(NC(=O)C(C)OC(=O)c2cccc(-n3cnnn3)c2)c1` (centres undefined) gave TRPC6 activator inactive, TRPC4 potent inactive, TRPC6 inhibitor inactive, TRPC4 inh inactive and TRPC4 agonist inactive.
`CCOC(=O)c1cnc2ccccc2c1NCCO` gave TRPC6 activator inactive, TRPC4 potent inactive, TRPC6 inhibitor -5.6*, TRPC4 inh inactive, TRPC4 agonist inactive, HEK293 MPD ctr-2 -108%*, HEK293 MPD ctr 2-2 inactive, TRPC4 ctr mod -14%*, TRPC4/MOR inh 2 40%*, TRPC6 inh conf 49%* and TRPC6 act confirm inactive.
`Cc1ccc2c(c1)C1CN(C)CCC1N2C(=O)COc1ccc(N(C)S(=O)(=O)c2cccs2)cc1` (centres undefined) gave TRPC6 activator inactive, TRPC4 potent inactive, TRPC6 inhibitor -6*, TRPC4 inh inactive, TRPC4 agonist inactive, HEK293 MPD ctr-2 inactive, HEK293 MPD ctr 2-2 inactive, TRPC4 ctr mod -22%*, TRPC4/MOR inh 2 76%*, TRPC6 inh conf 53%* and TRPC6 act confirm inactive.
For Cc1ccc(-n2c(C)nn(CCOc3ccccc3)c2=O)cc1 the results were TRPC6 activator inactive, TRPC4 potent inactive, TRPC6 inhibitor inactive, TRPC4 inh inactive and TRPC4 agonist inactive.
`Cc1nc(N2CCCCC2)sc1C(=O)c1cccc([N+](=O)[O-])c1` gave TRPC6 activator inactive, TRPC4 potent inactive, TRPC6 inhibitor -5.8*, TRPC4 inh inactive, TRPC4 agonist inactive, HEK293 MPD ctr-2 inactive, HEK293 MPD ctr 2-2 inactive, TRPC4 ctr mod inactive, TRPC4/MOR inh 2 inactive, TRPC6 inh conf inactive and TRPC6 act confirm inactive.
Screening OCCn1c(-c2ccc(F)cc2)csc1=Nc1ccccc1 returned TRPC6 activator inactive, TRPC4 potent inactive, TRPC6 inhibitor -7.5*, TRPC4 inh inactive, TRPC4 agonist inactive, HEK293 MPD ctr-2 120%*, HEK293 MPD ctr 2-2 inactive, TRPC4 ctr mod 12%*, TRPC4/MOR inh 2 31%* and TRPC6 inh conf 74%*.
`O=C(CSCc1ccc(Cl)cc1)Nc1ccc(O)cc1C(=O)O` gave TRPC6 activator inactive, TRPC4 potent inactive, TRPC6 inhibitor inactive, TRPC4 inh inactive and TRPC4 agonist inactive.
`Cn1c(-c2ccc3c(c2)OCO3)cnc1NCc1ccccc1Cl` gave TRPC6 activator inactive, TRPC4 potent inactive, TRPC6 inhibitor -5.3*, TRPC4 inh inactive, TRPC4 agonist inactive, HEK293 MPD ctr-2 inactive, HEK293 MPD ctr 2-2 inactive, TRPC4 ctr mod inactive, TRPC4/MOR inh 2 68%*, TRPC6 inh conf inactive and TRPC6 act confirm inactive.
`Cc1c(C(=O)N2CCCCC2)nn(-c2ccc(Cl)cc2)c(=O)c1C#N` gave TRPC6 activator inactive, TRPC4 potent inactive, TRPC6 inhibitor inactive, TRPC4 inh inactive and TRPC4 agonist inactive.
For Cc1c(CCOC(=O)c2ccc([N+](=O)[O-])cc2)sc[n+]1CC(=O)c1ccccc1 the results were TRPC6 activator inactive, TRPC4 potent inactive, TRPC6 inhibitor -7.4*, TRPC4 inh -6*, TRPC4 agonist inactive, HEK293 MPD ctr-2 -262%*, HEK293 MPD ctr 2-2 inactive, TRPC4 ctr mod -40%*, TRPC4/MOR inh 2 36%*, TRPC6 inh conf 40%* and TRPC6 act confirm inactive.
CCCCCC[N+](C)(C)CC/C=C1/c2ccccc2Sc2ccc(Cl)cc21 was read as TRPC6 activator inactive, TRPC4 potent inactive, TRPC6 inhibitor -6.6*, TRPC4 inh -7*, TRPC4 agonist inactive, TRPC4 spec 2 inactive, TRPC4 spec inactive, HEK293 MPD ctr 2-1 inactive, HEK293 MPD ctr-1 inactive, TRPC6 inh conf 78%* and TRPC6 act confirm inactive.
